Measurements pooled from the literature.
Compare with care: the assays were run in different laboratories.
Target: Proto-oncogene tyrosine-protein kinase Src (SRC, Homo sapiens, UniProt P12931)

| SMILES | test | conditions | quantity | result |
| --- | --- | --- | --- | --- |
| Cc1cc2c(C(N)=O)c(N)n(-c3c(C)ccc(O)c3C)c2nc1C | enzyme activity, inhibitor, TR-FRET | 3.333 µM | inhibition | 100% |
| C=CC(=O)N1CCC([C@@H]2CCNc3c(C(N)=O)c(-c4ccc(Oc5ccccc5)cc4)nn32)CC1 | enzyme activity, inhibitor | 1 µM | inhibition | 42% |
| CCCCC(=O)Nc1ccc(-c2ccc3ncn(CCC)c(=O)c3c2)cn1 | binding, competition with immobilised ligand | 0.5 µM | remaining binding | 97% |
| COc1ccc2oc(-c3ccc4nc(N)oc4c3)c/c(=N\c3ccccc3NC(=O)CCN)c2c1 | binding | 1 µM | remaining binding | 72% |
| CO[C@@H]1[C@H](N(C)C(=O)c2ccccc2)C[C@H]2O[C@]1(C)n1c3ccccc3c3c4c(c5c6ccccc6n2c5c31)C(=O)NC4 | enzyme activity, inhibitor | 1 µM | inhibition | 31% |
| C[C@H]1CC[C@H](n2c3cnccc3c3cnc(Nc4ccc5c(n4)CCN(C(=O)CO)C5)nc32)CC1 | cell-free assay, competition with immobilised ligand | 1 µM | remaining binding | 65% |
| N#Cc1ccc(NC(=O)Nc2ccccc2)cc1 | cell-free assay, competition with immobilised ligand | 25 µM | remaining binding | 100% |
| Cc1cc(O)c(-c2ccc([C@@H](C)CN(C)C)cc2)c2c1[nH]c(=O)c1sccc12 | enzyme activity, inhibitor | 0.1 µM | inhibition | -1.37% |
| Cc1ccc(NC(=O)c2ccnc(C(F)(F)F)c2)cc1-c1cc(OCCO)nc(N2CCOCC2)c1 | binding, competition with immobilised ligand | 1 µM | remaining binding | 100% |
| C#Cc1cc(-c2cc(Nc3nc(N[C@@H](C)c4ccc(F)cn4)ncc3Cl)n[nH]2)ccc1C=O | enzyme activity, inhibitor | 0.2 µM | inhibition | 37.7% |
